Results as given in PMC7888308 (ACS Pharmacology & Translational Science, 2021).
Changes are numbered by the printed parent chain. In brackets after ≈: the same amount, converted by molar mass.

What was measured:
[1] = target: T1, UGT1A1 P152T (Homo sapiens, UniProt P22309, P152T); test: glucuronidation by UGT1A1 P152T expressed in COS-7 cells; type: in vitro ADME; settings: 20 μM drug, 24 h, compared to wild-type UGT1A1
T1 sequence (P22309 26-533 P152T): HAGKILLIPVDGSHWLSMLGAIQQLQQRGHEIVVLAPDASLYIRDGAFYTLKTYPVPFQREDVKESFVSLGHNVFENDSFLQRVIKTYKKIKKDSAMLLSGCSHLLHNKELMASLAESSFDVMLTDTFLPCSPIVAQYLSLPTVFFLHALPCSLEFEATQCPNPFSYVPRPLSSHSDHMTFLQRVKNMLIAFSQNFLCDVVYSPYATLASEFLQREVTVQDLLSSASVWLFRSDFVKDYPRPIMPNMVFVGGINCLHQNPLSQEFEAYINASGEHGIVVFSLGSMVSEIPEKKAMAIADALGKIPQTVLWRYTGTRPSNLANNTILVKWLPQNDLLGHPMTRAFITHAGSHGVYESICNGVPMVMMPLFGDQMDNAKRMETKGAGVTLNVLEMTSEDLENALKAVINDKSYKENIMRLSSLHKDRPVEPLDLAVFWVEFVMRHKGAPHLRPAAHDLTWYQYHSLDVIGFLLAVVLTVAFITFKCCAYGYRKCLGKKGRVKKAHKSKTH

[2] = test system: human liver microsomes; test: human liver microsome metabolism experiment; type: in vitro ADME; settings: CAB 10 μM, microsomes 0.5 mg/mL, UDPGA, 60 min, 37 °C
Outline: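 Pooled liver microsomes (50 mixed-sex donors, 0.5 mg/mL) were preincubated 5 min at 37 °C with test compound (10 μM) in 100 mM potassium phosphate, pH 7.4. A UGT reaction mixture containing 25 mM UDPGA plus alamethicin was added, and reactions ran 60 min at 37 °C. Acetonitrile quench, centrifugation, drying and methanol reconstitution followed. Glucuronide was detected by LC–MS/MS using the m/z 582 → 406 transition.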

[3] = target: T2, UGT1A9 R464G (Homo sapiens, UniProt O60656, R464G); test: CAB glucuronidation by UGT1A9 R464G expressed in COS-7 cells; type: in vitro ADME
T2 sequence (O60656 26-530 R464G): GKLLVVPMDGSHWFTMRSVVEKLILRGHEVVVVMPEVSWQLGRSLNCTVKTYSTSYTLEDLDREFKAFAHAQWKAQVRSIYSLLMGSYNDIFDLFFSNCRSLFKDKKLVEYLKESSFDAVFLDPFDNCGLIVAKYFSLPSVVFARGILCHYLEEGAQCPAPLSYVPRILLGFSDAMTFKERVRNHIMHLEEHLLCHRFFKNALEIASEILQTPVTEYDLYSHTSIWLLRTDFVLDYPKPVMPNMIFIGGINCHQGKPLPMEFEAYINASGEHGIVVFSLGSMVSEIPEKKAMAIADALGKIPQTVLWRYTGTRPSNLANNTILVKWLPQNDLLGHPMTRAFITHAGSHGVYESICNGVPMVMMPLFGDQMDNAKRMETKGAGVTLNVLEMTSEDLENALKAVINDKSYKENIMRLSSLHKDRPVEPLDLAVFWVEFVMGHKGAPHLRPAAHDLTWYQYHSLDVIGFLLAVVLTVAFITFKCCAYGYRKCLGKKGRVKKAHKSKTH

[4] = test system: human kidney microsomes; test: human kidney microsome metabolism experiment; type: in vitro ADME; settings: CAB 10 μM, microsomes 0.5 mg/mL, UGT cofactor, 60 min, 37 °C
[5] = HPTN 077 participants, South Africa, Brazil, Malawi, United States; cited from earlier work
[6] = target: T3, UGT1A9 wild-type (Homo sapiens, UniProt O60656); test: CAB glucuronidation by UGT1A9 wild-type expressed in COS-7 cells; type: in vitro ADME
T3 sequence (O60656 26-530): T2 sequence (O60656 26-530 R464G) with G439R

[7] = target: T4, wild-type UGT1A1 (Homo sapiens, UniProt P22309); test: glucuronidation by wild-type UGT1A1 expressed in COS-7 cells; type: in vitro ADME; settings: 20 μM drug, 24 h
T4 sequence (P22309 26-533): T1 sequence (P22309 26-533 P152T) with T127P

[8] = test system: HIV integrase; settings: in vitro assays; cited from earlier work
[9] = target: T5, UGT1A9 H217Y (Homo sapiens, UniProt O60656, H217Y); test: CAB glucuronidation by UGT1A9 H217Y expressed in COS-7 cells; type: in vitro ADME
T5 sequence (O60656 26-530 H217Y): T2 sequence (O60656 26-530 R464G) with H192Y, G439R

[10] = test system: UGT1A1; settings: reaction phenotyping; cited from earlier work
[11] = pH 6.8 phosphate buffer at 20 °C; cited from earlier work
[12] = test system: UGT1A9; settings: reaction phenotyping; cited from earlier work

glucuronidated metabolite in cells expressing UGT1A1 P152T [1] | metabolite formed in human liver microsomes [2] | formation of CAB-glucuronide by UGT1A9 R464G ([3]; 24 h incubation with CAB) | CAB-glucuronide production by UGT1A9 R464G ([3]; 48 h treatment with CAB) | formation of CAB-glucuronide by UGT1A9 wild-type ([6]; 24 h incubation with CAB) | CAB-glucuronide production by UGT1A9 wild-type ([6]; 48 h treatment with CAB) | glucuronidation in cells transfected with wild-type UGT1A1 [7] | formation of CAB-glucuronide by UGT1A9 H217Y ([9]; 24 h incubation with CAB) | CAB-glucuronide production by UGT1A9 H217Y ([9]; 48 h treatment with CAB) | SMILES | additional metabolites in human liver microsomes [2] | metabolite formation in human kidney microsomes [4] | tolerability [5] | efficacy of inhibition of integrase-catalyzed viral DNA strand transfer [8] | fractional contribution of UGT1A1 to CAB metabolism [10] | aqueous solubility [11] [µg/mL] | fractional contribution of UGT1A9 to CAB metabolism [12]
marked reduction |  |  |  |  |  |  |  |  | CCc1c2c(nc3ccc(O)cc13)-c1cc3c(c(=O)n1C2)COC(=O)[C@]3(O)CC [SN-38, 7-ethyl-10-hydroxycamptothecin] |  |  |  |  |  |  | 
undetectable | identified as CAB-glucuronide | not observed | not detectable above the background | not observed | able to detect | readily glucuronidated | not observed | able to detect | C[C@H]1CO[C@@H]2Cn3cc(C(=O)NCc4ccc(F)cc4F)c(=O)c(O)c3C(=O)N12 [CAB, Cabotegravir] | no additional metabolites of CAB were detected | observed the formation of CAB-glucuronide | well tolerated | low or subnanomolar | 0.67 | 15 (≈ 37 µM) | 0.33
undetectable |  |  |  |  |  | readily glucuronidated |  |  | C[C@@H]1CCO[C@H]2Cn3cc(C(=O)NCc4ccc(F)cc4F)c(=O)c(O)c3C(=O)N12 [DTG, dolutegravir] |  |  |  |  |  |  | 
